Key:
[1] = tested on: CEM-SS; assay: In vitro cytotoxicity against CEM-SS cells.; assay type: functional, cell-based; details: Homo sapiens
Procedure, shortened: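 Growth inhibition of CEM-SS cells measured alongside the HIV-1 cytoprotection assay. Run in duplicate, with triplicates at each concentration; individual triplicates varied by 10% or less.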

[2] = tested on: Human immunodeficiency virus 1; assay: In vitro antiviral activity in HIV-1 CEM-SS cytoprotection assay.; assay type: functional, organism-based; details: Human immunodeficiency virus 1, CEM-SS
Procedure, shortened: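 Cytoprotection assay using CEM-SS cells infected with HIV-1 RF. Run in duplicate, with triplicates at each compound concentration; individual triplicates varied by 10% or less.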

`C[C@H](NC(=O)c1ccccc1SC(=O)NCCBr)C(N)=O` showed an IC50 [1] of 8000 nM and an EC50 [2] of 920 nM.
`NC(=O)CCNC(=O)c1ccccc1SC(=O)NCCBr` gave an IC50 [1] of 4900 nM and an EC50 [2] of 480 nM.
